Laboratory results reported in ChEMBL document CHEMBL4765248, “Design, synthesis, biological evaluation and molecular docking study of novel thieno[3,2-d]pyrimidine derivatives as potent FAK inhibitors” (Eur J Med Chem, 2020).

How the values were obtained:
[1] = tested on: MDA-MB-231; experiment: Antiproliferative activity against human MDA-MB-231 cells assessed as cell viability at 2.5 uM measured after 72 hrs by MTT assay (reference value: 100%); type: functional; settings: read-out: Activity
[2] = target: Inhibitor of nuclear factor kappa-B kinase subunit epsilon (Homo sapiens) (UniProt Q14164); experiment: Inhibition of GST-tagged full length human IKK epsilon expressed in baculovirus expression system at 1 uM by Selectscreen kinase assay
Sequence of Inhibitor of nuclear factor kappa-B kinase subunit epsilon (Homo sapiens) (Q14164 whole entry): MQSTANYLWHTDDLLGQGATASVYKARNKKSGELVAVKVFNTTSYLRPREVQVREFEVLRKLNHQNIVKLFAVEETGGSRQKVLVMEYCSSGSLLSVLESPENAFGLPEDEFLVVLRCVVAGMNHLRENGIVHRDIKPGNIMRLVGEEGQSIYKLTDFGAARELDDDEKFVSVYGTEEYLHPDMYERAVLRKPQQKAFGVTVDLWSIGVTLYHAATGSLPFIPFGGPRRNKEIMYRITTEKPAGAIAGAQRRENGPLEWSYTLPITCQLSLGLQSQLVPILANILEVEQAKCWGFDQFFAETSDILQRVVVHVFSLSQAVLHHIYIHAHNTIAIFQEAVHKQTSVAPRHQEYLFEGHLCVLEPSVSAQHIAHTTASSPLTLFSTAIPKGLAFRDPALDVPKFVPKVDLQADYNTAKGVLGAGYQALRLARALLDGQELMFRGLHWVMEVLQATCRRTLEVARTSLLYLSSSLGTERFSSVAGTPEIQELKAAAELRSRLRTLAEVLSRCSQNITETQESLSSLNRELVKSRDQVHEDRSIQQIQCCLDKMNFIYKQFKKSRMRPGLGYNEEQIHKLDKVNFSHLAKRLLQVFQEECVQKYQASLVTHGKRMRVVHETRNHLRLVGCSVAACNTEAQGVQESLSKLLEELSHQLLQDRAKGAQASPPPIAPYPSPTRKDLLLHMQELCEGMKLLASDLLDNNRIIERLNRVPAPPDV
How it was run: (§1)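 Single-point screen at 1 μM final against a panel of 25 kinases using a commercial profiling service; mean of three independent experiments each run in triplicate.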

[3] = tested on: MDA-MB-231; experiment: Induction of apoptosis in human MDA-MB-231 cells assessed as necrotic cells at 0.4 uM incubated for 48 hrs by Annexin V-FITC/PI staining based flow cytometric analysis (reference value: 1.08%); type: functional
[4] = tested on: MDA-MB-231; experiment: Antiproliferative activity against human MDA-MB-231 cells assessed as cell viability at 0.1 uM measured after 72 hrs by MTT assay (reference value: 100%); type: functional; settings: read-out: Activity
[5] = target: ALK tyrosine kinase receptor (Homo sapiens) (UniProt Q9UM73); experiment: Inhibition of GST-tagged human ALK expressed in baculovirus expression system at 1 uM by Selectscreen kinase assay; how it was run: as §1
[6] = tested on: MDA-MB-231; experiment: Induction of cell cycle arrest in human MDA-MB-231 cells assessed as accumulation of cells at S phase at 0.2 uM measured after 48 hrs by PI staining based flow cytometry method (reference value: 39.17%); type: functional
[7] = tested on: A549; experiment: Antiproliferative activity against human A549 cells assessed as reduction in cell viability at 0.1 to 2.5 uM by MTT assay; type: functional, cell-based; settings: dose 0.1-2.5 µM, time 24-72 hrs, TDE = time-dependent effect
[8] = tested on: MDA-MB-231; experiment: Induction of apoptosis in human MDA-MB-231 cells assessed as viable cells at 0.2 uM incubated for 48 hrs by Annexin V-FITC/PI staining based flow cytometric analysis (reference value: 95.84%); type: functional; settings: read-out: Activity
[9] = target: Serine/threonine-protein kinase Chk1 (Homo sapiens) (UniProt O14757); experiment: Inhibition of His-tagged full length human CHK1 expressed in baculovirus expression system at 1 uM by Selectscreen kinase assay; how it was run: as §1
Sequence of Serine/threonine-protein kinase Chk1 (Homo sapiens) (O14757 whole entry): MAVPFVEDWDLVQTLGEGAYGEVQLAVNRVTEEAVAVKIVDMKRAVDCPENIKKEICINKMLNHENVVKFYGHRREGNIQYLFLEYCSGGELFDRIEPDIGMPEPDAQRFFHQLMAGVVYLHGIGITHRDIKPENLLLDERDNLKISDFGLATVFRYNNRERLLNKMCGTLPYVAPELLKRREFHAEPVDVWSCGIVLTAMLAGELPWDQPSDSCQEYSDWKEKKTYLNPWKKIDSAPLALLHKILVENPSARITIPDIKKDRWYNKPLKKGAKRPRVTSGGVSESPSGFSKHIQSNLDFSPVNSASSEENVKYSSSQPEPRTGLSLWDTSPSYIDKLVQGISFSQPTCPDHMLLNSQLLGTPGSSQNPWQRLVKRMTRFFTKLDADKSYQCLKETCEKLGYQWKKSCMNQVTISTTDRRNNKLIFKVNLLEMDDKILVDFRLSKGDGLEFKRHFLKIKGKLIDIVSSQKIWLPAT

[10] = tested on: MDA-MB-231; experiment: Induction of apoptosis in human MDA-MB-231 cells assessed as early apoptotic cells at 0.2 uM incubated for 48 hrs by Annexin V-FITC/PI staining based flow cytometric analysis (reference value: 1.58%); type: functional
[11] = tested on: MDA-MB-231; experiment: Antiproliferative activity against human MDA-MB-231 cells assessed as cell viability at 2.5 uM measured after 24 hrs by MTT assay (reference value: 100%); type: functional; settings: read-out: Activity
[12] = target: Homeodomain-interacting protein kinase 3 (Homo sapiens) (UniProt Q9H422); experiment: Inhibition of His-tagged human HIPK3 catalytic domain expressed in baculovirus expression system at 1 uM by Selectscreen kinase assay; how it was run: as §1
[13] = tested on: MDA-MB-231; experiment: Induction of apoptosis in human MDA-MB-231 cells assessed as necrotic cells at 0.1 uM incubated for 48 hrs by Annexin V-FITC/PI staining based flow cytometric analysis (reference value: 1.08%); type: functional
[14] = target: Serine/threonine-protein kinase mTOR (Homo sapiens) (UniProt P42345); experiment: Inhibition of GST-tagged partial length human mTOR catalytic domain (1360-2549 residues) expressed in baculovirus expression system at 1 uM by Selectscreen kinase assay; how it was run: as §1
[15] = tested on: MDA-MB-231; experiment: Antiproliferative activity against human MDA-MB-231 cells assessed as cell viability at 0.1 uM measured after 48 hrs by MTT assay (reference value: 100%); type: functional; settings: read-out: Activity
[16] = tested on: MDA-MB-231; experiment: Inhibition of cell migration in human MDA-MB-231 cells at 0.15 to 0.6 uM by wound healing assay; type: functional, cell-based; settings: dose 0.15-0.6 µM, time 24-48 hrs, TDE = time-dependent effect
How it was run: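 MDA-MB-231 cells (2×10^6/well) were grown to confluence and the monolayer was scratched with a pipette tip. Cells were washed with PBS, kept in serum-free medium and treated with DMSO or compound at 0.15, 0.3 or 0.6 μM for 48 h. Wound closure was photographed by inverted microscope at 24 and 48 h.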

[17] = tested on: MDA-MB-231; experiment: Induction of cell cycle arrest in human MDA-MB-231 cells assessed as accumulation of cells at G2/M phase at 0.4 uM measured after 48 hrs by PI staining based flow cytometry method (reference value: 17.40%); type: functional
[18] = tested on: MDA-MB-231; experiment: Induction of apoptosis in human MDA-MB-231 cells assessed as early apoptotic cells at 0.4 uM incubated for 48 hrs by Annexin V-FITC/PI staining based flow cytometric analysis (reference value: 1.58%); type: functional
[19] = Metabolic stability in rat liver microsomes assessed as parent compound remaining at 1 uM measured after 60 mins in presence of NADPH by LC-MS/MS analysis; type: ADME, Microsome; settings: read-out: Stabilty
How it was run: (§2)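 Rat liver microsomes (0.5 mg/mL) were incubated at 37 °C with 1 μM compound in 100 mM potassium phosphate, pH 7.4, with 10 mM MgCl2. Reaction was started with prewarmed NADPH cofactor and sampled at 0, 5, 10, 20, 30 and 60 min. Protein was precipitated with cold acetonitrile and supernatants analysed by LC-MS/MS to give half-life, 1 h remaining and intrinsic clearance.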

[20] = Metabolic stability in rat liver microsomes assessed as parent compound remaining at 1 uM measured after 60 mins in absence of NADPH by LC-MS/MS analysis; type: ADME, Microsome; settings: read-out: Stabilty
How it was run: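 Rat liver microsomes (0.5 mg/mL) were incubated at 37 °C with 1 μM compound in pH 7.4 potassium phosphate/MgCl2 buffer for 1 h, with buffer in place of the NADPH regeneration system. After acetonitrile precipitation, percent parent remaining was measured by LC-MS/MS.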

[21] = target: Fibroblast growth factor receptor 4 (Homo sapiens) (UniProt P22455); experiment: Inhibition of His-tagged human FGFR4 cytoplasmic domain expressed in baculovirus expression system at 1 uM by Selectscreen kinase assay; how it was run: as §1
Sequence of Fibroblast growth factor receptor 4 (Homo sapiens) (P22455 22-802 limits assumed): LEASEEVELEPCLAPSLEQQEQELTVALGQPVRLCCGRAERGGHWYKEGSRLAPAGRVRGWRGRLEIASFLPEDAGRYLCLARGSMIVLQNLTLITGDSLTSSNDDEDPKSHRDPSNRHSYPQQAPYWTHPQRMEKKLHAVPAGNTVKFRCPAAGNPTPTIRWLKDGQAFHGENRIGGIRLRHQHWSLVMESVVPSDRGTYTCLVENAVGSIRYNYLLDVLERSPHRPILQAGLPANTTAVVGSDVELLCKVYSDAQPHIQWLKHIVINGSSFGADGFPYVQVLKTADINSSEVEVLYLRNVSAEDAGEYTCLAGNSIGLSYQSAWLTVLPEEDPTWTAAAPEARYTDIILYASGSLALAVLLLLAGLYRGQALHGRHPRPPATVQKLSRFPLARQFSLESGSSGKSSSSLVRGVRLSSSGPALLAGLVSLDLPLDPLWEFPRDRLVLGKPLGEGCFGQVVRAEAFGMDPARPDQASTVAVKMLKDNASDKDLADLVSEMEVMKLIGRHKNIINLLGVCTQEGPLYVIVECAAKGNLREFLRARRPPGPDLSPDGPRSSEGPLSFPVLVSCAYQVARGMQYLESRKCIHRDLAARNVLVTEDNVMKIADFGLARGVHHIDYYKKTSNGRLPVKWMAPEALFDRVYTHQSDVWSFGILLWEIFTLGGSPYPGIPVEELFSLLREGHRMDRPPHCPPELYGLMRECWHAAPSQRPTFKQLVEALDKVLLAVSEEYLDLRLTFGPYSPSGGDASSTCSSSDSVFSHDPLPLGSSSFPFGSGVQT

[22] = tested on: MDA-MB-231; experiment: Antiproliferative activity against human MDA-MB-231 cells assessed as reduction in cell viability at 0.1 to 2.5 uM by MTT assay; type: functional, cell-based; settings: dose 0.1-2.5 µM, time 24-72 hrs, TDE = time-dependent effect
[23] = tested on: MDA-MB-231; experiment: Induction of apoptosis in human MDA-MB-231 cells assessed as late apoptotic cells at 0.1 uM incubated for 48 hrs by Annexin V-FITC/PI staining based flow cytometric analysis (reference value: 1.49%); type: functional
[24] = target: Mast/stem cell growth factor receptor Kit (Homo sapiens) (UniProt P10721); experiment: Inhibition of His-tagged human KIT cytoplasmic domain expressed in baculovirus expression system at 1 uM by Selectscreen kinase assay; how it was run: as §1
Sequence of Mast/stem cell growth factor receptor Kit (Homo sapiens) (P10721 whole entry, the tested form may be a part): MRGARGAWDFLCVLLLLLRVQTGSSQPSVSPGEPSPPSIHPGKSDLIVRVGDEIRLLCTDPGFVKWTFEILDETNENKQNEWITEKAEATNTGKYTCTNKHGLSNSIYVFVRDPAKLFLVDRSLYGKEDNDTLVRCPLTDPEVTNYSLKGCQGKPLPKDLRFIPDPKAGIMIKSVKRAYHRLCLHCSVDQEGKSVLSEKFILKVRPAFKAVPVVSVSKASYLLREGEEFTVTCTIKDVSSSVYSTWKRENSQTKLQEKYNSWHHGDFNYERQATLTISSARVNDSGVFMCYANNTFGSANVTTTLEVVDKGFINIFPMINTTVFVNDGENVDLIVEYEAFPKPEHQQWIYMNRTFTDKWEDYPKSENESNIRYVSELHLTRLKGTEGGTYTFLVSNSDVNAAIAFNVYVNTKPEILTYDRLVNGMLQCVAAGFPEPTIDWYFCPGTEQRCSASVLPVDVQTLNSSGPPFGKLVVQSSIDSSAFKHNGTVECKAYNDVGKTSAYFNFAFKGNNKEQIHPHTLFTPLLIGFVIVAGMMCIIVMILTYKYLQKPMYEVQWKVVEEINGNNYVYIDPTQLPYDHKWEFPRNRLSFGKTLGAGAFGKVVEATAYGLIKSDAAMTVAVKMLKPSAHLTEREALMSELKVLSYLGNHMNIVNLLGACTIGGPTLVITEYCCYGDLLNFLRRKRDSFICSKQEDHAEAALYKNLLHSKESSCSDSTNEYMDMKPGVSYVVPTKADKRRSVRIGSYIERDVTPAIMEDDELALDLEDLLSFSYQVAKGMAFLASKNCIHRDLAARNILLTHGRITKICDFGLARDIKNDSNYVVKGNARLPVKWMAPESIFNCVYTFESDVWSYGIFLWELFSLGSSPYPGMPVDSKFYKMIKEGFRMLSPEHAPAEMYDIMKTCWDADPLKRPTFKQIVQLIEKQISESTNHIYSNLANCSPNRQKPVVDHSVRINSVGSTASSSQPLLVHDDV

[25] = target: Tyrosine-protein kinase ZAP-70 (Homo sapiens) (UniProt P43403); experiment: Inhibition of His-tagged full-length recombinant human ZAP-70 expressed in baculovirus expression system at 1 uM by Selectscreen kinase assay; how it was run: as §1
Sequence of Tyrosine-protein kinase ZAP-70 (Homo sapiens) (P43403 whole entry): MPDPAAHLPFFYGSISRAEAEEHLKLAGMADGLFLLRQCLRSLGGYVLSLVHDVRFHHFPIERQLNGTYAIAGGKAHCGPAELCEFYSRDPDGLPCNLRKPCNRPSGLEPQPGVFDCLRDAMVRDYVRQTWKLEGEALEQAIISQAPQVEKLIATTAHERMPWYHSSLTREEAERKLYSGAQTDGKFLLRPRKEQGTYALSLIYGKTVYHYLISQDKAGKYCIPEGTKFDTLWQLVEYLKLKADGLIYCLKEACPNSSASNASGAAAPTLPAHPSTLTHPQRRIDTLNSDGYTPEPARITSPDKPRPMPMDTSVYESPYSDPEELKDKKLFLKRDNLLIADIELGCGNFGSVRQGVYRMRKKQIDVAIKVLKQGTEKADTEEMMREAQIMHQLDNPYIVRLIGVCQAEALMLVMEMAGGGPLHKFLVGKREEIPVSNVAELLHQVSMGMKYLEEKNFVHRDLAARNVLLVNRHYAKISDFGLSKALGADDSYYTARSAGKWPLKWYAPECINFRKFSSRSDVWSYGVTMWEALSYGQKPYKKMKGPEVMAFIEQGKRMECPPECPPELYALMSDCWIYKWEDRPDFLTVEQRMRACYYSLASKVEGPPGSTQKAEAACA

[26] = Intrinsic clearance in rat liver at 1 uM measured after 60 mins in presence of NADPH by LC-MS/MS analysis; type: ADME; settings: 1 h; how it was run: as §2
[27] = tested on: Hepatocyte growth factor receptor (Homo sapiens), P08581 [Y1235D]; experiment: Inhibition of GST-tagged partial length human MET (956-1390 residues) Y1235D mutant expressed in insect expression system at 1 uM by Selectscreen kinase assay; how it was run: as §1
Sequence of Hepatocyte growth factor receptor (Homo sapiens), P08581 [Y1235D] (P08581 whole entry Y1235D, the tested form may be a part): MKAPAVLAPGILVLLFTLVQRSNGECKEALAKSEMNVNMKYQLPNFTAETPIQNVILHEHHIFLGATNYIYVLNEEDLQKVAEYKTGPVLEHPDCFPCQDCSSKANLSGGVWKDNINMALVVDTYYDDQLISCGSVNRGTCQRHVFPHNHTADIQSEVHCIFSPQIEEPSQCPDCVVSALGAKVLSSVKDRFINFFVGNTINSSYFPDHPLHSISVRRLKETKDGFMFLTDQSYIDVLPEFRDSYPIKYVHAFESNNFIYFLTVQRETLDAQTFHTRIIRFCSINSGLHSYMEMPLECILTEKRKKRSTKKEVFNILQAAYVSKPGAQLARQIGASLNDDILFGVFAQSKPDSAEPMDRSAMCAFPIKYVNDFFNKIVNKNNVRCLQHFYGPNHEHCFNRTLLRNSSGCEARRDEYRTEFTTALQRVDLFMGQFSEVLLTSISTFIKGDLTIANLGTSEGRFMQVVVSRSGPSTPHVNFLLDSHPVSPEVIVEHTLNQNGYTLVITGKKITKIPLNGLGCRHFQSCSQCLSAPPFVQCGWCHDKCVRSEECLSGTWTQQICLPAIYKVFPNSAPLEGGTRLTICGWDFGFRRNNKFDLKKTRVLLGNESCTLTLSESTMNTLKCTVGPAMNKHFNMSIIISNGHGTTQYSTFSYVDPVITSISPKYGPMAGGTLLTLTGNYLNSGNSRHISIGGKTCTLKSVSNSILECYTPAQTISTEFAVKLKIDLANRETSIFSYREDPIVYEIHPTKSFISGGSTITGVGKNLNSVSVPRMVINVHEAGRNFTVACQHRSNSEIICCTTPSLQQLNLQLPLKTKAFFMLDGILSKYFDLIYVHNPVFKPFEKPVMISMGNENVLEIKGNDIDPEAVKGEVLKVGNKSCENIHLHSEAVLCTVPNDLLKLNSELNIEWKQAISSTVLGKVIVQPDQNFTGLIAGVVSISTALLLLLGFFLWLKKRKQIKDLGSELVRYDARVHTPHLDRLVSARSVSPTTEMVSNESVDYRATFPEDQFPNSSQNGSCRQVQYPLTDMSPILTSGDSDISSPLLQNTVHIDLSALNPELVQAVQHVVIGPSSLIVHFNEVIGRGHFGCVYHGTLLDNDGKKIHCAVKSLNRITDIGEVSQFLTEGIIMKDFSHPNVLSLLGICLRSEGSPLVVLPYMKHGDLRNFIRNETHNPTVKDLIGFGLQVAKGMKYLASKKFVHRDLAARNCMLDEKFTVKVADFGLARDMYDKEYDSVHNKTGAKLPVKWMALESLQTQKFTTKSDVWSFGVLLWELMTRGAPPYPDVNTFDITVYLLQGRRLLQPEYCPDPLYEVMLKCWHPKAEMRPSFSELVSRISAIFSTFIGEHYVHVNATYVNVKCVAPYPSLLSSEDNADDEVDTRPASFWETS

[28] = tested on: MDA-MB-231; experiment: Antiproliferative activity against human MDA-MB-231 cells assessed as reduction in cell viability measured after 24 to 72 hrs by MTT assay; type: functional, cell-based; settings: dose 0.1-2.5 µM, time 24-72 hrs

- inhibition [2]: 66%
- inhibition [5]: 95%
- inhibition [9]: 38%
- inhibition [12]: 72%
- inhibition [14]: 2%
- remaining at 1 h, 1 µM [19]: 72.4%
- remaining at 1 h, 1 µM [20]: 92.1%
- inhibition [21]: 66%
- inhibition [24]: 41%
- inhibition [25]: 6%
- CLH [26]: 18.6 µL/min/mg
- inhibition [27]: 72%
Compound: COc1ccccc1-c1csc2cnc(Nc3ccc(C(=O)NC4CCNCC4)c(F)c3)nc12
- viability at 2.5 µM [1]: 9.1%
- Activity [3]: 4.4%
- viability at 0.1 µM [4]: 69.7%
- Activity [6]: 39.11%
- Activity [7]: Tde
- viability at 0.2 µM [8]: 75%
- Activity [10]: 9.78%
- viability at 2.5 µM [11]: 52.2%
- Activity [13]: 2.97%
- viability at 0.1 µM [15]: 74.1%
- inhibition [16]: Tde
- Activity [17]: 3.55%
- Activity [18]: 15.61%
- Activity [22]: Tde
- Activity [23]: 4.36%
- Activity [28]: Dose-dependent effect
